Results on 14 compounds are retold here after ChEMBL document CHEMBL3792368, “Design, synthesis, and in vitro and biological evaluation of potent amino acid-derived thiol inhibitors of the metallo-β-lactamase IMP-1” (Eur J Med Chem, 2016).

Assay [1] concerns Pseudomonas aeruginosa. The assay is described as follows: Competitive inhibition of Pseudomonas aeruginosa 101/1477 IMP-1 expressed in Escherichia coli BL21(DE3) using benzylpenicillin as substrate assessed as residual activity measured for 5 mins by UV multiplate spectrophotometry. The essentials: (§1)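 IMP-1 lacking the first 21 signal-peptide residues, expressed and purified by a previously published protocol. Kinetic assays were run at pH 7 and read out as residual enzyme activity. The chromogenic cephalosporin CENTA was not used as substrate because thiol inhibitors react with it.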

Assay [2] concerns Pseudomonas aeruginosa. As to the kind of experiment: Uncompetitive inhibition of Pseudomonas aeruginosa 101/1477 IMP-1 expressed in Escherichia coli BL21(DE3) using benzylpenicillin as substrate assessed as residual activity measured for 5 mins by UV multiplate spectrophotometry. Summed up:
as §1

Assay [3] can be described thus: Competitive inhibition of IMP-1 (unknown origin).
In assay [4] the test system is Escherichia coli BL21. The assay is described as follows: Inhibition of IMP-1 in Escherichia coli BL21 assessed as reduction of imipenem MIC at 50 mM relative to control.
Assay [5] deals with Enterobacter cloacae. The assay is described as follows: Inhibition of IMP-4 in Enterobacter cloacae ECL1 assessed as reduction of imipenem MIC at 50 mM relative to control.
In assay [6] the test system is Enterobacter cloacae. As to the kind of experiment: Inhibition of IMP-4 in Enterobacter cloacae ECL2 co-expressing TEM1 assessed as imipenem MIC at 50 mM (reference value: 0.5 ug/ml).
Assay [7] deals with Escherichia coli BL21. As to the kind of experiment: Inhibition of IMP-1 in Escherichia coli BL21 assessed as imipenem MIC at 50 mM (reference value: 2 ug/ml).
The test system of assay [8] is Enterobacter cloacae. The assay is described as follows: Inhibition of IMP-4 in Enterobacter cloacae ECL2 co-expressing TEM1 assessed as reduction in imipenem MIC at 50 mM.
Assay [9] concerns Enterobacter cloacae. The assay is described as follows: Inhibition of IMP-4 in Enterobacter cloacae ECL1 assessed as imipenem MIC at 50 mM (reference value: 1.5 ug/ml).

Calls of active or inactive are those of the source. No cut-off for these calls is given here.

For `O=C(CCS)N[C@@H](Cc1ccccc1)C(=O)O`, the Kic in assay [1] was 1.45 µM. Besides, the Kiuc in [2] was determined as 0.0602 mM.

For `O=C(CS)N[C@@H](Cc1ccc(O)cc1)C(=O)O`, in [1], the Kic is 4.55 µM. For the same compound, the Kiuc in assay [2] was more than 1 mM.

Take `O=C(CCCS)N[C@@H](Cc1ccccc1)C(=O)O`: the Kic in assay [1] turned out to be 2.82 µM. In addition, the Kiuc in assay [2] is more than 1 mM.

As for `O=C(CCS)N[C@@H](Cc1ccc(O)cc1)C(=O)O`, the Kic in assay [1] worked out at 5.18 µM. Further, the Kiuc in assay [2] is more than 1 mM.

Regarding `CC(=O)SCC(=O)O`, the Kic in assay [1] was 0.32 µM. The Kiuc in assay [2] was found to be 0.00264 mM.

On to `O=C(CCCS)N[C@@H](Cc1ccc(O)cc1)C(=O)O`, for which the Kic in assay [1] stood at 5.63 µM. In assay [2], the Kiuc is more than 1 mM.

On to `O=C(CCCS)N[C@@H](Cc1c[nH]c2ccccc12)C(=O)O`, for which, in assay [1], the Kic is 8.62 µM. Also, the Kiuc in [2] is more than 1 mM.

For the compound `O=C(CS)N[C@@H](Cc1c[nH]c2ccccc12)C(=O)O`, the Kic in assay [1] worked out at 0.47 µM. Further, in assay [2], the Kiuc is more than 1 mM.

`O=C(CCS)N[C@H](Cc1ccccc1)C(=O)O`: the affinity in assay [3], expressed as Ki, was 88 nM.

As to `O=C(CS)N[C@@H](Cc1ccccc1)C(=O)O`, the Kic in assay [1] was 0.25 µM. Besides, the Kiuc in [2] is more than 1 mM.

For `O=C(CS)N[C@@H](Cc1ccc(OCc2ccccc2)cc1)C(=O)O`, the Kic in [1] came out at 0.086 µM. For the same compound, the results for the fold change (FC) in assay [4] and in [5] were 5.2 and 3.9, respectively. The MIC was 0.5 µg/mL in [6], 0.38 µg/mL in assay [7] and 0.38 µg/mL in assay [9]. Also, the inhibition entry in assay [8] was “inactive”. Also, the Kiuc in assay [2] was more than 1 mM.

For the compound `O=C(CCS)N[C@@H](Cc1c[nH]c2ccccc12)C(=O)O`, the Kic in assay [1] came to 5.02 µM. Further, the Kiuc in [2] was more than 1 mM.

Take `O=C(CCCS)N[C@@H](Cc1ccc(OCc2ccccc2)cc1)C(=O)O`: the Kic in assay [1] is 5.85 µM. For the same compound, the Kiuc in [2] is more than 1 mM.

As to `O=C(CCS)N[C@@H](Cc1ccc(OCc2ccccc2)cc1)C(=O)O`, the Kic in assay [1] amounted to 9.39 µM. Further, the Kiuc in [2] was more than 1 mM.
